What all share (type): cell-based
In test [1] the target is T1, RNA polymerase II (Mus musculus) (UniProt P08775+Q8CFI7+P97760+A0A3Q4L2S8+Q80UW8+P61219+P62488+Q923G2+P60898+O08740+Q63871+P62876). The test is described as follows: Inhibition of RNA polymerase II in mouse B16-F1 migrating cells assessed as fold change in Xpo1-RNA stability at 0.1 mM measured by […] analysis relative to control cells.
Test [2] has as its target T1, RNA polymerase II (Mus musculus). Kind of test: Inhibition of RNA polymerase II in mouse B16-F1 migrating cells assessed as fold change in Polr3f-RNA stability at 0.1 mM measured by […] analysis relative to control cells.
The target is the same in test [3]. The test is described as follows: Inhibition of RNA polymerase II in mouse B16-F1 migrating cells assessed as fold change in Cenpc1-RNA stability at 0.1 mM measured by […] analysis relative to control cells.
The target is the same in test [4]. Kind of test: Inhibition of RNA polymerase II in mouse B16-F1 migrating cells assessed as fold change in Shprh-RNA stability at 0.1 mM measured by […] analysis relative to control cells.
Test [5] has the same target. Kind of test: Inhibition of RNA polymerase II in mouse B16-F1 migrating cells assessed as fold change in Med25-RNA stability at 0.1 mM measured by ChIP-seq analysis relative to control cells.
Test [6] has the same target. The test is described as follows: Inhibition of RNA polymerase II in mouse B16-F1 migrating cells assessed as fold change in Eif2s3x-RNA stability at 0.1 mM measured by […] analysis relative to control cells. In outline: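 Mouse B16-F1 melanoma cells grown to confluence on fibronectin in DMEM/10% FCS at 37 °C, 7% CO2. Migration induced by multiple scratches and 3 h incubation; unscratched controls. DRB 0.1 mM added 3 h before lysis. RNA from poly A-selected mRNA was sequenced (RNA-seq, three replicates per DRB group). Fold change computed for DRB-treated migrating vs DRB-treated control cells; cutoffs fold change >1.3, FDR <0.05.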

Test [7] has the same target. The test is described as follows: Inhibition of RNA polymerase II in mouse B16-F1 migrating cells assessed as fold change in Agps-RNA stability at 0.1 mM measured by […] analysis relative to control cells.
Test [8] has the same target. Kind of test: Inhibition of RNA polymerase II in mouse B16-F1 migrating cells assessed as fold change in Mapre3-RNA stability at 0.1 mM measured by ChIP-seq analysis relative to control cells.
For test [9] the target is unchanged. Kind of test: Inhibition of RNA polymerase II in mouse B16-F1 migrating cells assessed as fold change in Gulp1-RNA stability at 0.1 mM measured by ChIP-seq analysis relative to control cells.
Test [10] shares this target. The test is described as follows: Inhibition of RNA polymerase II in mouse B16-F1 migrating cells assessed as fold change in Nae1-RNA stability at 0.1 mM measured by ChIP-seq analysis relative to control cells.
Test [11] has the same target. Kind of test: Inhibition of RNA polymerase II in mouse B16-F1 migrating cells assessed as fold change in Rassf2-RNA stability at 0.1 mM measured by […] analysis relative to control cells.
Test [12] has as its target Histone-lysine N-methyltransferase EZH2 (Mus musculus) (UniProt Q61188). Kind of test: Inhibition of EZH2 in mouse B16-F1 migrating cells assessed as fold change in H3K27me3-independent regulated Ltbp1-mRNA expression at 3 uM measured by […] analysis relative to control cells. Put shortly:
(§1)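 Confluent B16-F1 cells on fibronectin-coated plates were scratched at multiple sites, washed once with DMEM and left to migrate 3 h in growth medium (37 °C, 7% CO2); unscratched cells served as control. GSK343 (3 µM) was added 3 h before lysis. Poly A mRNA was sequenced (RNA-seq), with 5 replicates for untreated and 3 for treated cells. Differential expression was called by linear model with batch correction, at FDR <0.05 and fold change ≥1.3.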

Test [13] has the same target. The test is described as follows: Inhibition of EZH2 in mouse B16-F1 migrating cells assessed as fold change in H3K27me3-buffered regulated Mef2d-mRNA expression at 3 uM measured by […] analysis relative to control cells. Put shortly:
(§2)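 Confluent B16-F1 cells on fibronectin-coated plates, cultured at 37 °C and 7% CO2, were scratched at multiple sites to induce migration. They were then held 3 h in growth medium containing 3 µM GSK343, with the inhibitor added 3 h before lysis. Unscratched cells served as controls. Poly A mRNA was analysed by RNA-seq (n=3 GSK343, n=5 controls). Linear models removed batch effects, and buffered genes were those altered only under GSK343 (FDR <0.05, fold change >1.3).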

Test [14] shares this target. Kind of test: Inhibition of EZH2 in mouse B16-F1 migrating cells assessed as fold change in H3K27me3-independent regulated Ahnak-mRNA expression at 3 uM measured by […] analysis relative to control cells. Put shortly: as §1
For test [15] the target is unchanged. Kind of test: Inhibition of EZH2 in mouse B16-F1 migrating cells assessed as fold change in H3K27me3-independent regulated Tmem179-mRNA expression at 3 uM measured by […] analysis relative to control cells. Put shortly: as §1
Test [16] has the same target. Kind of test: Inhibition of EZH2 in mouse B16-F1 migrating cells assessed as fold change in H3K27me3-independent regulated Dlx6-mRNA expression at 3 uM measured by […] analysis relative to control cells. Put shortly:
as §1

Test [17] shares this target. Kind of test: Inhibition of EZH2 in mouse B16-F1 migrating cells assessed as fold change in H3K27me3-buffered regulated Synm-mRNA expression at 3 uM measured by […] analysis relative to control cells. In outline: as §1
For test [18] the target is unchanged. Kind of test: Inhibition of EZH2 in mouse B16-F1 migrating cells assessed as fold change in H3K27me3-buffered regulated Sqle-mRNA expression at 3 uM measured by […] analysis relative to control cells. In outline: as §1
Test [19] has the same target. The test is described as follows: Inhibition of EZH2 in mouse B16-F1 migrating cells assessed as fold change in H3K27me3-independent regulated Dusp10-mRNA expression at 3 uM measured by […] analysis relative to control cells. Put shortly: as §1
Test [20] has the same target. The test is described as follows: Inhibition of EZH2 in mouse B16-F1 migrating cells assessed as fold change in H3K27me3-buffered regulated Slc26a2-mRNA expression at 3 uM measured by […] analysis relative to control cells. Put shortly: as §1
For test [21] the target is unchanged. Kind of test: Inhibition of EZH2 in mouse B16-F1 migrating cells assessed as fold change in H3K27me3-buffered regulated Hs3st1-mRNA expression at 3 uM measured by […] analysis relative to control cells. Put shortly:
as §2

For test [22] the target is unchanged. Kind of test: Inhibition of EZH2 in mouse B16-F1 migrating cells assessed as fold change in H3K27me3-buffered regulated Ccdc18-mRNA expression at 3 uM measured by […] analysis relative to control cells. Put shortly:
as §2

Test [23] has the same target. The test is described as follows: Inhibition of EZH2 in mouse B16-F1 migrating cells assessed as fold change in H3K27me3-independent regulated Nr4a3-mRNA expression at 3 uM measured by ChIP-seq analysis relative to control cells. In outline:
as §1

Test [24] has the same target. Kind of test: Inhibition of EZH2 in mouse B16-F1 migrating cells assessed as fold change in H3K27me3-independent regulated Csrnp1-mRNA expression at 3 uM measured by […] analysis relative to control cells. Put shortly:
as §1

The source of these data is ChEMBL document CHEMBL5674883, “The Heterochromatin Landscape in Migrating Cells and the Importance of H3K27me3 for Associated Transcriptome Alterations” (Cells, 2018).

Structures are written as SMILES.

Histone-lysine N-methyltransferase EZH2 (Mus musculus), sequence (Q61188 whole entry): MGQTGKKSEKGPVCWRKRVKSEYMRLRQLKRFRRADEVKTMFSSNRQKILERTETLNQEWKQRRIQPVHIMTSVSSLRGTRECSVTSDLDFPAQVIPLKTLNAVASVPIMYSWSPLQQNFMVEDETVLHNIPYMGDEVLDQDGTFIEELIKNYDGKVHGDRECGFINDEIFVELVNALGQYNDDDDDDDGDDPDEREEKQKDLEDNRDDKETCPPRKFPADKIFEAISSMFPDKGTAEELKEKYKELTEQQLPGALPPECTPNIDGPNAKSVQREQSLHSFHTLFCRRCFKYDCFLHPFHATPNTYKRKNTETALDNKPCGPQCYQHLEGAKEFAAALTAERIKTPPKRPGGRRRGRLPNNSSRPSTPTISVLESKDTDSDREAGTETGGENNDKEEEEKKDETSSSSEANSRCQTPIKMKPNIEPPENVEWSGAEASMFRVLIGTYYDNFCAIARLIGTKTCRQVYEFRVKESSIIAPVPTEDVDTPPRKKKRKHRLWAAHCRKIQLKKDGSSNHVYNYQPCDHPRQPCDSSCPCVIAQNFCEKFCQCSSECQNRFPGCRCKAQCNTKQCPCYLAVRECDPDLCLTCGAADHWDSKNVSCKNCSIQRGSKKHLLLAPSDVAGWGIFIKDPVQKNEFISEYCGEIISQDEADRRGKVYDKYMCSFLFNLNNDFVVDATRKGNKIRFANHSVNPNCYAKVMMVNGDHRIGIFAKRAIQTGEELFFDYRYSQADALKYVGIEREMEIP

With `OC[C@H]1O[C@@H](n2cnc3cc(Cl)c(Cl)cc32)[C@H](O)[C@@H]1O`, the log2FC in test [1] is -0.58; in test [2], -0.8; in test [3], -0.84; in test [4] it was -0.62; in [5] it was 0.42; in test [6] it was -0.51. Besides, the log2FC in test [7] is -0.58; in [8] it was 0.77; in [9] it was -0.97; in [10], -0.43; in [11], -0.48.
As for `CCCc1cc(C)[nH]c(=O)c1CNC(=O)c1cc(-c2ccnc(N3CCN(C)CC3)c2)cc2c1cnn2C(C)C`, the log2FC in test [12] was 1.19; in test [13], 0.41; in test [14], 0.4; in test [15] it was 1.1; in test [16], -0.86; in [17] it was 1.06. The log2FC was 0.39 in test [18]; 0.57 in test [19]; 0.38 in test [20]; 0.78 in [21]; -0.87 in test [22]; 0.74 in test [23]. For the same molecule, the log2FC in [24] stood at 0.64.
